Laboratory results published in ChEMBL document CHEMBL4400542, “Epidermal Growth Factor Receptor-Targeted Multifunctional Photosensitizers for Bladder Cancer Imaging and Photodynamic Therapy” (J Med Chem, 2019).
Active and inactive are the calls of the source. The calls are words filed in the database; no cut-off is given here.

Experiments:
[1] = target: Epidermal growth factor receptor (Homo sapiens) (UniProt P00533); assay: Inhibition of EGFR autophosphorylation at Ty1068 in human T24 cells at 1 uM followed by PDT and measured after 24 hrs by Western blot analysis; assay type: cell-based
[2] = Drug accumulation in mitochondria of human T24 cells at 500 nM formulated with 1% tween 80 solution after 24 hrs by mitotracker red based fluorimetry; assay type: ADME; settings: t-24, 24 h, 0.5 µM
[3] = Drug accumulation in lysosomes of human T24 cells at 500 nM formulated with 1% tween 80 solution after 24 hrs by lysosphere green based fluorimetry; assay type: ADME, subcellular, Lysosome; settings: t-24, 24 h, 0.5 µM
[4] = Drug accumulation in human T24 cells at 500 nM formulated with 1% tween 80 solution after 24 hrs by CARY-fluorimetry; assay type: ADME, cell-based; settings: t-24, 24 h, 0.5 µM
[5] = Drug accumulation in lysosomes of human T24 cells at 500 nM formulated with 2% pluronic F-127 solution after 24 hrs by lysosphere green based fluorimetry; assay type: ADME, subcellular, Lysosome; settings: t-24, 24 h, 0.5 µM
T-24 [6] = assay: Photo-activated cytotoxicity against human T24 cells assessed as reduction in cell viability preincubated for 24 hrs followed by 1 J/cm2 light irradiation and measured after 48 hrs formulated with 1% tween 80 solution by MTT assay; assay type: functional, cell-based; settings: T-24, light or radiation study
In short: (§1)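 Cells plated at 10k per well, allowed 24 h to adhere, then PS added in two-fold dilutions from 1 µM top for 24 h. Irradiated at 665 nm, 1.0 J/cm2 at 3.2 mW/cm2. Viability by MTT 48 h after PDT: about 2 h incubation, formazan dissolved in DMSO, absorbance at 570 nm.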

T-24 [7] = assay: Photo-activated cytotoxicity against human T24 cells assessed as reduction in cell viability preincubated for 24 hrs followed by 1 J/cm2 light irradiation and measured after 48 hrs formulated with 2% pluronic F-127 solution by MTT assay; assay type: functional, cell-based; settings: T-24, light or radiation study; in short: as §1
[8] = Drug accumulation in mitochondria of human T24 cells at 500 nM formulated with 2% pluronic F-127 solution after 24 hrs by mitotracker red based fluorimetry; assay type: ADME; settings: t-24, 24 h, 0.5 µM
UMUC3 [9] = assay: Photo-activated cytotoxicity against human UM-UC-3 cells assessed as reduction in cell viability preincubated for 24 hrs followed by 1 J/cm2 light irradiation and measured after 48 hrs formulated with 2% pluronic F-127 solution by MTT assay; assay type: functional, cell-based; settings: UMUC3, light or radiation study; in short: as §1
[10] = Drug accumulation in human UM-UC-3 cells at 500 nM formulated with 2% pluronic F-127 solution after 24 hrs by CARY-fluorimetry; assay type: ADME, cell-based; settings: umuc3, 24 h, 0.5 µM
T-24 [11] = assay: Induction of apoptosis in human T24 cells assessed as increase in apoptotic cells at 1 uM in absence of light by Annexin V/propidium iodide-staining based flow cytometry; assay type: cell-based; settings: t-24, 1 µM
[12] = Drug accumulation in mitochondria of human UM-UC-3 cells at 500 nM formulated with 2% pluronic F-127 solution after 24 hrs by mitotracker red based fluorimetry; assay type: ADME; settings: umuc3, 24 h, 0.5 µM
[13] = Drug accumulation in mitochondria of human UM-UC-3 cells at 500 nM formulated with 1% tween 80 solution after 24 hrs by mitotracker red based fluorimetry; assay type: ADME; settings: umuc3, 24 h, 0.5 µM
[14] = Drug uptake in human UM-UC-3 cells assessed as increase in gray value intensity at 1 uM pretreated for 24 hrs followed by compound washout and measured after 4 hrs by Hoechst 33342 staining based fluorescence microscopy; assay type: ADME, cell-based; settings: umuc3, 4 h
In short: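 Cells pre-incubated 24 h with free erlotinib before PS addition. Legend describes PS at 1 uM or erlotinib at 3 uM for 4 h, then three warm PBS washes. Imaged by fluorescence microscopy; grey value per field normalized to cell count, triplicate wells, each imaged in triplicate.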

[15] = Stability at -20 degC for 2 months; assay type: physicochemical; settings: 1461 h
In short: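 Formulated PS stored at -4 °C or -20 °C for two months; checked for precipitation and pH change.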

[16] = Stability at -4 degC for 2 months; assay type: physicochemical; settings: 1461 h
In short: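 Photosensitizer formulations in Tween80 or Pluronic F-127 were stored at -4 °C, alongside a -20 °C set, for two months. Stability was judged by visible precipitation and change in pH.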

[17] = Drug accumulation in human T24 cells at 500 nM formulated with 2% pluronic F-127 solution after 24 hrs by CARY-fluorimetry; assay type: ADME, cell-based; settings: t-24, 24 h, 0.5 µM
[18] = Drug uptake in human UM-UC-3 cells assessed as increase in gray value intensity at 500 nM after 48 hrs in absence of gleevec by Hoechst 33342 staining based fluorescence microscopy; assay type: ADME, cell-based; settings: umuc3, 24 h, 0.5 µM, in the assay text read “24 hrs” for “48 hrs”
In short: (§2)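 Cells plated at 100k per well, grown to 80% confluency, refreshed, then incubated 24 h with PS at 500 nM with or without Gleevec 5 µM. Washed twice with PBS, Hoechst 33342 added, imaged by fluorescence microscopy; grey value normalized to cell number, triplicate groups and images.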

UMUC3 [19] = assay: Induction of apoptosis in human UM-UC-3 cells assessed as increase in apoptotic cells at 1 uM in absence of light by Annexin V/propidium iodide-staining based flow cytometry; assay type: cell-based; settings: umuc3, 1 µM
[20] = target: Epidermal growth factor receptor (Homo sapiens) (UniProt P00533); assay: Inhibition of EGFR autophosphorylation at Ty1068 in human UM-UC-3 cells at 1 uM followed by PDT and measured after 24 hrs by Western blot analysis; assay type: cell-based
[21] = Induction of singlet oxygen generation in deaerated toluene at 670 nm assessed as singlet decay life time by femtosecond transient absorption spectroscopy; assay type: functional
[22] = Drug accumulation in lysosomes of human UM-UC-3 cells at 500 nM formulated with 1% tween 80 solution after 24 hrs by lysosphere green based fluorimetry; assay type: ADME, subcellular, Lysosome; settings: umuc3, 24 h, 0.5 µM
UMUC3 [23] = assay: Induction of oxidative stress in human UM-UC-3 cells assessed as increase in ROS production at 1 uM in presence of 1 J/cm2 light irradiation and measured at 20 min post light exposure by DCFDA-fluorescence based assay relative to control; assay type: functional
In short: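 UMUC3 cells at 10k per well; after 24 h, PS added at 1 µM for 24 h (Tween80 formulation). DCFDA 1 µM for 20 min, fluorescence read (ex 492, em 517). Then 665 nm light, 1 J total at 3.2 mW/cm2, and read again. No-DCFDA background subtracted; 0.05% H2O2 control wells.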

[24] = Drug uptake in human UM-UC-3 cells assessed as increase in gray value intensity at 500 nM after 48 hrs in presence of gleevec by Hoechst 33342 staining based fluorescence microscopy; assay type: ADME, cell-based; settings: umuc3, 24 h, 0.5 µM, in the assay text read “after 24 hrs” for “after 48 hrs”; in short: as §2
[25] = target: Epidermal growth factor receptor (Homo sapiens) (UniProt P00533); assay: Inhibition of EGFR autophosphorylation at Ty1068 in human UM-UC-3 cells at 100 nM followed by PDT and measured after 24 hrs by Western blot analysis; assay type: cell-based
[26] = Induction of singlet oxygen generation in deaerated toluene at 670 nm assessed as rate of singlet decay by femtosecond transient absorption spectroscopy; assay type: functional
[27] = Drug accumulation in human UM-UC-3 cells at 500 nM formulated with 1% tween 80 solution after 24 hrs by CARY-fluorimetry; assay type: ADME, cell-based; settings: umuc3, 24 h, 0.5 µM
UMUC3 [28] = assay: Photo-activated cytotoxicity against human UM-UC-3 cells assessed as reduction in cell viability preincubated for 24 hrs followed by 1 J/cm2 light irradiation and measured after 48 hrs formulated with 1% tween 80 solution by MTT assay; assay type: functional, cell-based; settings: UMUC3, light or radiation study; in short: as §1
[29] = Drug accumulation in lysosomes of human UM-UC-3 cells at 500 nM formulated with 2% pluronic F-127 solution after 24 hrs by lysosphere green based fluorimetry; assay type: ADME, subcellular, Lysosome; settings: umuc3, 24 h, 0.5 µM

Sequence of Epidermal growth factor receptor (Homo sapiens) (P00533 whole entry): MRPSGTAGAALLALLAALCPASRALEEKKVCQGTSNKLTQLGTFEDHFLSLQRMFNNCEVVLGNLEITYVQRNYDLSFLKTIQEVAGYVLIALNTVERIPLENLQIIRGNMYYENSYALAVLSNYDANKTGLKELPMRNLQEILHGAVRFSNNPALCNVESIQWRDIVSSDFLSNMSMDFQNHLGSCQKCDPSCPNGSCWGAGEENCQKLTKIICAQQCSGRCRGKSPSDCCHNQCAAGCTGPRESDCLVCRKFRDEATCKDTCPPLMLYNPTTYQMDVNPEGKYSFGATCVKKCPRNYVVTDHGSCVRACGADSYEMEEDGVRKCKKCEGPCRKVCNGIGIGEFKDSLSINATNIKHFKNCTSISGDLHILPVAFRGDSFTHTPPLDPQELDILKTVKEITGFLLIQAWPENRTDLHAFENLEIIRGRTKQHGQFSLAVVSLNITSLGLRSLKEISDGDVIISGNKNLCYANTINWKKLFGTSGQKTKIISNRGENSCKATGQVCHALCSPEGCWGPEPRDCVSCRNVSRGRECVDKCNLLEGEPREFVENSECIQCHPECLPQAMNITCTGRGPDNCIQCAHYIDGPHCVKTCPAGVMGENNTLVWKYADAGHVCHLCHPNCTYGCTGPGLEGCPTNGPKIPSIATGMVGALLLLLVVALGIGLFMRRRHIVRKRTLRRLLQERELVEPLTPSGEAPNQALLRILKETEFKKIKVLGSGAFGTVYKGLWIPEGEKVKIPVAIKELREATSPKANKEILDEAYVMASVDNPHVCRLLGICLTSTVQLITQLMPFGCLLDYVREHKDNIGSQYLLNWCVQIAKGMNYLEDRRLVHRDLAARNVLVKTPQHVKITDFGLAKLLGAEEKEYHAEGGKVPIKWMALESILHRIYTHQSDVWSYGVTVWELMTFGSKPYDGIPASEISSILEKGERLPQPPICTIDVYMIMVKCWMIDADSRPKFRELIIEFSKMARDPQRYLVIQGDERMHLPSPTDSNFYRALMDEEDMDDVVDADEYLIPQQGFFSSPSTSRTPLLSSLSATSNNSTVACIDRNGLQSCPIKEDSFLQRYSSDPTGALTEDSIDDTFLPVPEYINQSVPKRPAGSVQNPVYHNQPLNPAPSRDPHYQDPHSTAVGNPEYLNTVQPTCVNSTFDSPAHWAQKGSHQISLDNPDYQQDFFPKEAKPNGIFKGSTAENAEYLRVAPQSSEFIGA

Row | SMILES | inhibition [1] | Drug uptake [2] | Drug uptake [3] | Drug uptake [4] | Drug uptake [5] | IC50 (T-24 [6]) | IC50 (T-24 [7]) | Drug uptake [8] | IC50 (UMUC3 [9]) | Drug uptake [10] | Activity (T-24 [11]) | Drug uptake [12] | Drug uptake [13] | Drug uptake [14] | Stability [15] | Stability [16] | Drug uptake [17] | Drug uptake [18] | Activity (UMUC3 [19]) | inhibition [20] | other results
1 | CCC1=C(C)c2cc3[nH]c(cc4nc(c5c6[nH]c(cc1n2)c(C)c6C(=O)C5)[C@@H](CCC(=O)OC)[C@@H]4C)c(C)c3C(C)OCc1cccc(I)c1 (stereo partly drawn) | inactive | Active | Active | Active | Active | 73.7 nM | 178 nM | Active | 200 nM | Active | Non-Toxic | Active | Active | Active | Stable | Stable | Active | Active | Non-Toxic | inactive | Time [21]: 1 nanoseconds; Drug uptake [22]: Active; fold change (FC) (UMUC3 [23]): 2.5; Drug uptake [24]: Active; inhibition [25]: Active; K [26]: 1 ×10⁹ /s; Drug uptake [27]: Active; IC50 (UMUC3 [28]): 95.2 nM; Drug uptake [29]: Active
2 | CCC1=C(C)c2cc3[nH]c(cc4nc(c5c6[nH]c(cc1n2)c(C)c6C(=O)C5)[C@@H](CCC(=O)NCc1cccc(I)c1)[C@@H]4C)c(C)c3C(C)OCc1cccc(C#Cc2cccc(Nc3ncnc4cc(OCCOC)c(OCCOC)cc34)c2)c1 (stereo partly drawn) | Active | Active | Active | Active | Active | 1030 nM | 1260 nM | Active | 326 nM | Active | Non-Toxic | Active | Active | Not Active | Stable | Stable | Active | Not Active | Non-Toxic | Active | Time [21]: 83 pS; Drug uptake [22]: Active; fold change (FC) (UMUC3 [23]): 0.9; Drug uptake [24]: Not Active; inhibition [25]: Active; K [26]: 1.2 ×10¹⁰ /s; Drug uptake [27]: Active; IC50 (UMUC3 [28]): 608 nM; Drug uptake [29]: Active
